In PMC4427609 (Drug Design, Development and Therapy, 2015):
Like-named read-outs stand apart in the source and are kept apart here. Blank lines part the entries; values can stand above or below the molecule they belong to.

Key:
Format in all cases: in vivo, rat
Sprague-Dawley rats [1] = assay: Histopathology of liver, kidney and pancreas of STZ-induced diabetic rats; details: hematoxylin and eosin, light microscope
How it was run: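 Diabetes was induced in male SD rats with freshly dissolved STZ (0.1 M citrate, pH 4.5), 80 mg/kg ip, two doses over 2 days; diabetic meant fasting glucose >200 mg/dL. Liver, kidney and pancreas from diabetic and nondiabetic rats were taken immediately after sacrifice and fixed in 10% phosphate-buffered formalin. Tissue was paraffin-embedded, cut at 5 μm, H&E-stained and examined by light microscopy.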

Sprague-Dawley rats [2] = details: third day post STZ, mean ± SEM, n=10; for ALP (alkaline phosphatase) / ALT (alanine aminotransferase) / AST (aspartate aminotransferase) / Albumin / Creatinine / GGT (gamma-glutamyl transferase) / Urea: serum
How it was run: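 Male SD rats got blank injections (no STZ), one STZ dose, or two STZ doses over 2 days. STZ was freshly dissolved in 0.1 M citrate buffer pH 4.5 and given at 80 mg/kg ip. On day 3 rats were fasted for 18 h with water ad libitum. They were then staged by glucose: Stage 0 <200, Stage 1 200–450, Stage 2 451–750 mg/dL.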

[3] = test system: STZ diabetic and nondiabetic rats; assay: Effect of insulin dose on STZ diabetic and nondiabetic rats; details: insulin 6 IU/kg subcutaneously, 2 hours, mean ± SEM, n=10
[4] = Serum insulin pharmacokinetics in STZ diabetic and nondiabetic rats; details: insulin 4 IU/kg subcutaneously; result in words
[5] = Stage 1 diabetic rats (200–450 mg/dL)
[6] = Stage 2 diabetic rats (451–750 mg/dL)

ALP (alkaline phosphatase) (Sprague-Dawley rats [2]; [5]): 247±47.5 IU/L | Albumin (Sprague-Dawley rats [2]; [5]): 4.5 ± 0.3 g/dL | Creatinine (Sprague-Dawley rats [2]; [5]): 1.1 ± 0.3 mg/dL | GGT (gamma-glutamyl transferase) (Sprague-Dawley rats [2]; [5]): 3.4±0.8 IU/L | Urea (Sprague-Dawley rats [2]; [5]): 70.7 ± 10.2 mg/dL | ALP (alkaline phosphatase) (Sprague-Dawley rats [2]; [6]): 322.7±25.5 IU/L | Albumin (Sprague-Dawley rats [2]; [6]): 4.9 ± 0.2 g/dL | Creatinine (Sprague-Dawley rats [2]; [6]): 1.6 ± 0.2 mg/dL | GGT (gamma-glutamyl transferase) (Sprague-Dawley rats [2]; [6]): 9.5±4.1 IU/L | Urea (Sprague-Dawley rats [2]; [6]): 148.8 ± 9.3 mg/dL
Molecule: CN(N=O)C(=O)N[C@H]1C(O)O[C@H](CO)[C@@H](O)[C@@H]1O (mixture of isomers) [STZ, streptozotocin]
Histology of kidney sections (Sprague-Dawley rats [1]): tubular atrophy and increased vacuolization of renal tubular epithelial cells | Histology of liver sections (Sprague-Dawley rats [1]): clear diffused hepatic steatosis | Glucose (heart) (Sprague-Dawley rats [2]; [5]): 439 ± 20.9 mg/dL | Glucose (heart) (Sprague-Dawley rats [2]; [6]): 668 ± 34.5 mg/dL | ALT (alanine aminotransferase) (Sprague-Dawley rats [2]; [5]): 88±18.8 IU/L | AST (aspartate aminotransferase) (Sprague-Dawley rats [2]; [5]): 131.4±23.1 IU/L | ALT (alanine aminotransferase) (Sprague-Dawley rats [2]; [6]): 80.1±8.1 IU/L | AST (aspartate aminotransferase) (Sprague-Dawley rats [2]; [6]): 151.8±22.9 IU/L

Molecule: insulin: Recombinant human (rh) insulin powder from Biocon, dissolved in Tris buffer (pH 7), injected subcutaneously
minimum percentage of glucose level ([3]; STZ diabetic rats): 13.4%±1% | minimum percentage of glucose level ([3]; nondiabetic rats): 40.7%±4% | AUC of diabetic rats compared to nondiabetic rats [4]: doubled
